Reference: paper PMC5531262 (Messenger (Los Angeles, Calif. : Print), 2016)
“And” between values parts separate entries of the source, which are not always exact repeats. Identical values can stand only once.

Key:
Assay type in all cases: biochemical, Lytechinus pictus
[1] = system: IP3-induced Ca^2+ release (IP3Rs); experiment: IP3-induced Ca^2+ release in sea urchin egg homogenate
Method in brief: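 Lytechinus pictus egg homogenate (GluIM, pH 7.2, with ATP-regenerating system) diluted 20-fold over 3 h at 17°C to 2.5% v/v. Fluo-3 3 μM final, ex 506/em 526 nm, stirred cuvette. Test compound or DMSO preincubated 2 min, then sub-maximal IP3 chosen from a dose-response curve. Signal calibrated to [Ca2+] with 0.5 mM EGTA then 10 mM CaCl2. Sigmoidal fit; mean ± SEM, n = 4–7.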

[2] = system: cADPR-induced Ca^2+ release (RyRs); experiment: cADPR-induced Ca^2+ release in sea urchin egg homogenate
Method in brief: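 Egg homogenate from Lytechinus pictus diluted 20-fold over 3 h at 17°C in GluIM with ATP regeneration; 3 μM Fluo-3 final, calibrated with EGTA/CaCl2. Test compound or DMSO preincubated 2 min before 0.3 μM cADPR (sub-maximal). For the time course, 30 μM test compound was preincubated 10–120 s. cADPR concentration-response was run after 2 min with 30 μM or DMSO. Sigmoidal fits; mean ± SEM, n = 4–9.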

[3] = system: caffeine-induced Ca^2+ release (RyRs); experiment: caffeine-induced Ca^2+ release in sea urchin egg homogenate; conditions: 10 mM caffeine
Method in brief: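 Lytechinus pictus egg homogenate loaded with Ca2+ by 20-fold dilution over 3 h at 17°C in GluIM plus ATP-regenerating system; Fluo-3 3 μM final, stirred cuvette, ex 506/em 526 nm. Test compound preincubated 2 min, then 10 mM caffeine. Fluorescence converted to [Ca2+] using 0.5 mM EGTA and 10 mM CaCl2 for Fmin/Fmax. Sigmoidal concentration-response fit; mean ± SEM, n = 4–7.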

O=P(O)(O)O[C@@H]1[C@H](O)[C@H](O)[C@@H](OP(=O)(O)O)[C@H](OP(=O)(O)O)[C@H]1O [IP3, inositol 1,4,5-trisphosphate]
raw control ∆[Ca^2+] with IP3 ([1]; sub-maximal IP3, no inhibitor): 94 ± 1 nM

c1ccc(CN(CCN(Cc2ccccn2)Cc2ccccn2)Cc2ccccn2)nc1 [TPEN, N,N,N’,N’- tetrakis(2-pyridylmethyl)ethylenediamine]
effect on cADPR-induced Ca^2+ release ([2]; preincubation 2 minutes, then 0.3 μM cADPR, magnitude and kinetics): inhibited cADPR-induced Ca^2+ release

N=c1c2ncn3c2ncn1[C@@H]1O[C@H](COP(=O)(O)OP(=O)(O)OC[C@H]2O[C@@H]3[C@H](O)[C@@H]2O)[C@@H](O)[C@H]1O [cADPR]
raw control response ∆[Ca^2+] with cADPR ([2]; 0.3 μM cADPR, no inhibitor): 72 ± 5 nM and 76 ± 4 nM and 72 ± 4 nM and 85 ± 3 nM and 75 ± 4 nM
EC50 ([2]; read-out: EC50 of cADPR for Ca^2+ release (concentration-response curve), sea urchin egg homogenate, Fig. 2b): ~250 nM

Cn1c(=O)c2c(ncn2C)n(C)c1=O [caffeine]
raw control ∆[Ca^2+] with caffeine ([3]; no inhibitor): 80 ± 5 nM

COc1ccccc1OCCNCC(O)COc1cccc2[nH]c3ccccc3c12 (stereo not drawn) [carvedilol]
inhibition of IP3-induced Ca^2+ release (extent) ([1]; sub-maximal IP3, preincubation 2 minutes, Fig. 4): 47%
inhibition of cADPR-induced Ca^2+ release (extent) ([2]; 0.3 μM cADPR, extent of inhibition at high carvedilol concentration): > 80%
time of preincubation to maximal suppression of cADPR-induced Ca^2+ release ([2]; carvedilol 30 μM, no further inhibition at longer incubations): ≤ 10 s
inhibition of caffeine-induced Ca^2+ release (extent) ([3]; preincubation 2 minutes): > 80%
